According to paper PMC7935786 (Cancer Science, 2021):
“And” between values parts separate entries of the source, which are not always exact repeats. Identical values can stand only once. “Also recorded” adds a separate entry of the source.

Experiments:
[1] = tested on: Japanese patients with relapsed or refractory B‐NHL; test: Phase I study: safety, adverse events and DLT; format: in vivo, human
Summary of the method: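 Patients received 800 mg orally once in a 4-day cycle 0, then 800 mg BID in 28-day cycles; reduction to 600 then 400 mg BID permitted. AEs graded by CTCAE v4.03, with hematology, chemistry, urinalysis, vital signs, 12-lead ECG and LVEF by echo/MUGA. DLT assessed over cycles 0–1 in patients completing both with ≥75% cycle-1 compliance, or having DLT. Safety set: ≥1 dose.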

[2] = tested on: relapsed or refractory B‐cell lymphoma; test: Phase I study: antitumor activity, Lugano Classification; format: in vivo, human
Summary of the method: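 Oral dosing: 800 mg single dose in 4-day cycle 0, then 800 mg BID in 28-day cycles. Response assessed by CT per Lugano Classification. Bone marrow aspiration or biopsy if screening was positive or unconfirmed, to confirm CR, or when clinically indicated. Best overall response summarized overall and by DLBCL or FL in patients receiving ≥1 dose. ORR given with two-sided Clopper-Pearson exact 95% CIs.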

[3] = Phase I study: plasma and urine pharmacokinetics; format: in vivo, human; conditions: for R ss: AUC(0-12h) on cycle 1 day 15/AUC(0-inf) on cycle 0 day 1; for t max: median (minimum, maximum)
[4] = cited from earlier work
[5] = tested on: refractory B‐NHL and advanced solid tumors; conditions: study outside of Japan; cited from earlier work
CYP3A4 = conditions: ref Unpublished data in Eisai, cited from earlier work
[6] = seven treated patients, investigator assessment

## CCN(c1cc(-c2ccc(CN3CCOCC3)cc2)cc(C(=O)NCc2c(C)cc(C)[nH]c2=O)c1C)C1CCOCC1 [Tazemetostat]
[1]; 800 mg BID, n = 7
  Anemia, all TEAEs, Grade ≥3: 1 (14.3) patients (%)
  Anemia, all TEAEs, all grades: 2 (28.6) patients (%)
  Anemia, treatment‐related TEAEs, Grade ≥3: 1 (14.3) patients (%)
  Anemia, treatment‐related TEAEs, all grades: 2 (28.6) patients (%)
  Blood creatinine increased, all TEAEs, Grade ≥3: 0 (0.0) patients (%)
  Blood creatinine increased, all TEAEs, all grades: 2 (28.6) patients (%)
  Blood creatinine increased, treatment‐related TEAEs, Grade ≥3: 0 (0.0) patients (%)
  Blood creatinine increased, treatment‐related TEAEs, all grades: 1 (14.3) patients (%)
  Constipation, all TEAEs, Grade ≥3: 0 (0.0) patients (%)
  Constipation, all TEAEs, all grades: 3 (42.9) patients (%)
  Constipation, treatment‐related TEAEs, Grade ≥3: 0 (0.0) patients (%)
  Constipation, treatment‐related TEAEs, all grades: 1 (14.3) patients (%)
  Dry eye, all TEAEs, Grade ≥3: 0 (0.0) patients (%)
  Dry eye, all TEAEs, all grades: 2 (28.6) patients (%)
  Dry eye, treatment‐related TEAEs, Grade ≥3: 0 (0.0) patients (%)
  Dry eye, treatment‐related TEAEs, all grades: 0 (0.0) patients (%)
  Dry skin, all TEAEs, Grade ≥3: 0 (0.0) patients (%)
  Dry skin, all TEAEs, all grades: 2 (28.6) patients (%)
  Dry skin, treatment‐related TEAEs, Grade ≥3: 0 (0.0) patients (%)
  Dry skin, treatment‐related TEAEs, all grades: 2 (28.6) patients (%)
  Dysgeusia, all TEAEs, Grade ≥3: 0 (0.0) patients (%)
  Dysgeusia, all TEAEs, all grades: 3 (42.9) patients (%)
  Dysgeusia, treatment‐related TEAEs, Grade ≥3: 0 (0.0) patients (%)
  Dysgeusia, treatment‐related TEAEs, all grades: 3 (42.9) patients (%)
  Fatigue, all TEAEs, Grade ≥3: 1 (14.3) patients (%)
  Fatigue, all TEAEs, all grades: 2 (28.6) patients (%)
  Fatigue, treatment‐related TEAEs, Grade ≥3: 1 (14.3) patients (%)
  Fatigue, treatment‐related TEAEs, all grades: 2 (28.6) patients (%)
  Insomnia, all TEAEs, Grade ≥3: 0 (0.0) patients (%)
  Insomnia, all TEAEs, all grades: 2 (28.6) patients (%)
  Insomnia, treatment‐related TEAEs, Grade ≥3: 0 (0.0) patients (%)
  Insomnia, treatment‐related TEAEs, all grades: 1 (14.3) patients (%)
  Leukopenia, all TEAEs, Grade ≥3: 1 (14.3) patients (%)
  Leukopenia, all TEAEs, all grades: 2 (28.6) patients (%)
  Leukopenia, treatment‐related TEAEs, Grade ≥3: 0 (0.0) patients (%)
  Leukopenia, treatment‐related TEAEs, all grades: 1 (14.3) patients (%)
  Muscle spasms, all TEAEs, Grade ≥3: 0 (0.0) patients (%)
  Muscle spasms, all TEAEs, all grades: 2 (28.6) patients (%)
  Muscle spasms, treatment‐related TEAEs, Grade ≥3: 0 (0.0) patients (%)
  Muscle spasms, treatment‐related TEAEs, all grades: 2 (28.6) patients (%)
  Nasopharyngitis, all TEAEs, Grade ≥3: 0 (0.0) patients (%)
  Nasopharyngitis, all TEAEs, all grades: 5 (71.4) patients (%)
  Nasopharyngitis, treatment‐related TEAEs, Grade ≥3: 0 (0.0) patients (%)
  Nasopharyngitis, treatment‐related TEAEs, all grades: 0 (0.0) patients (%)
  Neutropenia, all TEAEs, Grade ≥3: 1 (14.3) patients (%)
  Neutropenia, all TEAEs, all grades: 2 (28.6) patients (%)
  Neutropenia, treatment‐related TEAEs, Grade ≥3: 0 (0.0) patients (%)
  Neutropenia, treatment‐related TEAEs, all grades: 1 (14.3) patients (%)
  Rash, all TEAEs, Grade ≥3: 0 (0.0) patients (%)
  Rash, all TEAEs, all grades: 2 (28.6) patients (%)
  Rash, treatment‐related TEAEs, Grade ≥3: 0 (0.0) patients (%)
  Rash, treatment‐related TEAEs, all grades: 2 (28.6) patients (%)
  Stomatitis, all TEAEs, Grade ≥3: 0 (0.0) patients (%)
  Stomatitis, all TEAEs, all grades: 2 (28.6) patients (%)
  Stomatitis, treatment‐related TEAEs, Grade ≥3: 0 (0.0) patients (%)
  Stomatitis, treatment‐related TEAEs, all grades: 2 (28.6) patients (%)
  Thrombocytopenia, all TEAEs, Grade ≥3: 2 (28.6) patients (%)
  Thrombocytopenia, all TEAEs, all grades: 3 (42.9) patients (%)
  Thrombocytopenia, treatment‐related TEAEs, Grade ≥3: 2 (28.6) patients (%)
  Thrombocytopenia, treatment‐related TEAEs, all grades: 3 (42.9) patients (%)
[1]; cycles 0 and 1, six evaluable patients, 800 mg BID
  dose‐limiting toxicity (DLT): No DLTs; also recorded: did not observe any DLT
[1]; n = 7
  AE anemia: 29%
  AE constipation: 42.9%
  AE dry skin: 29%
  AE dysgeusia: 42.9% and 43%
  AE fatigue: 29%
  AE leading to dose reduction: 14.3%
  AE nasopharyngitis: 71.4%
  AE rash: 29%
  AE stomatitis: 29%
  AE thrombocytopenia: 42.9% and 43%
  AEs leading to dose interruption: 57.1%
  Grade 3 AE anemia: 14.3%
  Grade 3 AE fatigue: 14.3%
  Grade 3 AE hypophosphatemia: 14.3%
  Grade 3 AE increased γ‐glutamyltransferase: 14.3%
  Grade 3 AE leukopenia: 14.3%
  Grade 3 AE lymphopenia: 14.3%
  Grade 3 AE neutropenia: 14.3%
  Grade 3 AE squamous cell carcinoma of the tongue: 14.3%
  Grade 3 AE thrombocytopenia: 28.6%
  Grade 3 or higher AEs: 57.1%
  Grade 4 AE increased levels of blood triglycerides: 14.3%
  Grade 4 AE intestinal perforation: 14.3%
  TR‐AE dysgeusia: 42.9%
  TR‐AE thrombocytopenia: 42.9%
  grade 2 peripheral neuropathy, leading to drug dose reduction: 14.3%
  patients having at least one TR‐AE: 85.7%
  patients who died or had AEs resulting in death: None
  patients who experienced at least one AE: seven
  treatment‐related serious AEs: No treatment‐related serious AEs
[1]; n = 7, intestinal perforation and squamous cell carcinoma of the tongue
  Serious AEs: 28.6%
[1]; n = 7, listed as tazemetostat
  treatment‐related serious AEs: both assessed as not related to study drug; also recorded: No treatment‐related SAEs
[1]; n = 7, section 3.2
  patients who received a reduction in the tazemetostat dose: 14.3%
[1]; one patient
  time to first dose reduction: 4.9 months
[2]; DLBCL
  responses in patients with DLBCL: one of three
[2]; DLBCL (n = 3), 800 mg BID
  Best overall response: Complete response (CR): 1 (33.3) n (%)
  Best overall response: Not evaluable: 0 (0.0) n (%)
  Best overall response: Partial response (PR): 0 (0.0) n (%)
  Best overall response: Progressive disease: 2 (66.7) n (%)
  Best overall response: Stable disease: 0 (0.0) n (%)
  Objective response rate (CR + PR): 1 (33.3) n (%)
[2]; FL
  responses in patients with FL: three of four
[2]; FL (n = 4), 800 mg BID
  Best overall response: Complete response (CR): 0 (0.0) n (%)
  Best overall response: Not evaluable: 0 (0.0) n (%)
  Best overall response: Partial response (PR): 3 (75.0) n (%)
  Best overall response: Progressive disease: 0 (0.0) n (%)
  Best overall response: Stable disease: 1 (25.0) n (%)
  Objective response rate (CR + PR): 3 (75.0) n (%)
[2]; Total (n = 7), 800 mg BID
  Best overall response: Complete response (CR): 1 (14.3) n (%)
  Best overall response: Not evaluable: 0 (0.0) n (%)
  Best overall response: Partial response (PR): 3 (42.9) n (%)
  Best overall response: Progressive disease: 2 (28.6) n (%)
  Best overall response: Stable disease: 1 (14.3) n (%)
  Objective response rate (CR + PR): 4 (57.1) n (%)
[2]; all patients (4/7), 800 mg BID
  ORR: 57.1%
[2]; n = 7
  patients who experienced a reduction of tumor burden: 85.7%
[2]; one patient with FL with gain‐of‐function mutation in EZH2, partial response
  maximum change in the sum of the product of the diameters from baseline in the target lesion: −82.3%
[2]; [6]
  CR as BOR: 14.3%
  PR as BOR: 42.9%
  progressive disease as BOR: 28.6%
  stable disease as BOR: 14.3%
[3]; 800 mg oral
  absorption after oral administration: rapidly absorbed
[3]; mean (SD)
  R ss: 0.849 (0.277)
[3]; mean (SD), listed as tazemetostat
  R ss: 0.849
[3]; both after C0D1 and C1D15 dosing
  mean urinary excretion of tazemetostat: less than 3%
[3]; human, plasma, oral, 800 mg
  Vd/F: 1910 L
[3]; human, plasma, oral, 800 mg BID, AUC(0‐ t ), plasma, after multiple doses, Cycle 1 day 15, last sampling time point 12 h, mean (SD), N = 7
  AUC: 4490 ng·h/mL
[3]; human, plasma, oral, 800 mg BID, t max, plasma, after multiple doses, Cycle 1 day 15, N = 7
  t max: ~1 h
[3]; human, plasma, oral, 800 mg, AUC(0‐12 h), plasma, after single dose, Cycle 0 day 1, mean (SD), N = 7
  AUC: 4700 ng·h/mL
[3]; human, plasma, oral, 800 mg, AUC(0‐ t ), plasma, after single dose, Cycle 0 day 1, last sampling time point 72 h, mean (SD), N = 7
  AUC: 5990 ng·h/mL
[3]; human, plasma, oral, 800 mg, AUC(0‐inf), plasma, after single dose, Cycle 0 day 1, mean (SD), N = 7
  AUC: 6030 ng·h/mL
[3]; human, plasma, oral, 800 mg, t max, plasma, after single dose, Cycle 0 day 1, N = 7
  t max: ~2 h
[3]; human, plasma, po, 800 mg
  Cmax: 1150 ng/mL
[3]; plasma, after multiple doses 800 mg BID, Cycle 1 day 15, mean (SD), N = 7
  C ss,min: 95.1 (37.7) ng/mL
[3]; plasma, after multiple doses, Cycle 1 day 15, N = 7
  t max: 1.05 (0.88, 2.03) h
[3]; plasma, after single dose, Cycle 0 day 1, N = 7
  t max: 1.97 (0.95, 4.08) h
[4]; 99 patients
  treatment‐related deaths: no treatment‐related deaths
[4]; all 99 patients
  treatment‐related grade 3 or higher AE anemia: 2%
  treatment‐related grade 3 or higher AE neutropenia: 3%
  treatment‐related grade 3 or higher AE thrombocytopenia: 3%
[4]; four of 99 patients
  Treatment‐related SAEs: 4%
[5]
  recommended dose: 800 mg BID
CYP3A4; in vitro
  effect on the activity of CYP3A4: induce and inhibit
CYP3A4
  metabolizing enzyme: mainly metabolized by CYP3A4
